Screening results as filed in PubChem BioAssay.
Only some compounds are listed: those with a hit (about 4.6% of all), similar ones and a draw of the others.
DSG3 Ab inh: inhibitors of pemphigus antibody binding to human desmoglein-3 | P32926 | DSG3-coupled beads, scFv-anti-DSG3-GFP binding, flow cytometry; active compounds read low | binding (percent of control), % at 10 µM | 310,000 compounds, 0.48% hits | AID 588358;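 active means binding more than 3 SD below its plate's average and above zero; inconclusive means below that plate limit but binding exactly zero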;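 further: hits lower antibody fragment binding to DSG3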
Arr AP2 block: blocks beta-arrestin peptide binding to AP2 adaptin; 340,000 compounds, 0.31% hits; FITC-arrestin peptide / GST-AP2 beads, flow cytometry; AP2 beta2 appendage carries R879A mutation; AID 504490; inhibition, % at 10 µM;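 active means inhibition above a set limit, near 3 SD of compounds lacking own fluorescence, cut at about 54% in these data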;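 further: plate controls were DMSO wells for no effect and 5 µM unlabelled arrestin peptide for full effect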
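Measured by: flow cytometry, FL1 (488/535 nm); Material: AP2 appendage R879A on GSH beads; Evaluation: percent response; Timing: pre-incubation 12 min, peptide binding 1 h, room temperature; Also added: 50 nM FITC-arrestin peptide; Medium: PBS with 0.05% Tween 20 and 0.1% BSA.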
ALR inh: human ALR oxidase inhibition via reduced H2O2; P55789; purified ALR, DTT oxidation, H2O2 HRP-luminol luminescence; inhibition, % (no concentration beside the values); 290,000 compounds, 3.8% hits;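 active means mean replicate inhibition above about 79%, with every replicate also reaching it, limit read from the data; inconclusive means only one of the two criteria met; inactive means mean below limit and not every replicate reaching it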
Target sequence (P55789 whole entry, looked up): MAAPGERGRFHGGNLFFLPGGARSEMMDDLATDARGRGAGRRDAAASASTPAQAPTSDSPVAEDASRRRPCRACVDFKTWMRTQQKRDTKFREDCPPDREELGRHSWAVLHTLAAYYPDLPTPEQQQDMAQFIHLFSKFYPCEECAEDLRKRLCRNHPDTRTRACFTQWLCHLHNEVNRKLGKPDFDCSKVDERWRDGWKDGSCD
NLRP3 yeast inh: inhibitors of NALP3 inflammasome in yeast | Yeast reconstituted NLRP3/ASC/caspase-1, beta-gal luminescence, 24 h | inhibition, % at 10 µM | 330,000 compounds, 0.39% hits | AID 2825;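 active means inhibition of 50% or more; inactive means inhibition below 50%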;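 further: plate controls were induced DMSO wells for no effect and uninduced yeast grown without galactose for full effect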
NALP1 yeast inh: blocks the NALP1 inflammasome reconstituted in yeast; inhibition, % at 10 µM; 280,000 compounds, 0.61% hits; S. cerevisiae NALP1/ASC/caspase-1 growth, X-gal OD620, 72 h; in the data active means inhibition mostly above about 24%, no sharp cut-off; inactive means mostly below about 32%
PolyA inh: inhibitors of polyadenylation in S. cerevisiae; AID 1875; 300,000 compounds, 0.02% hits; S. cerevisiae SKY197-pL101 polyadenylation reporter, beta-gal luminescence; efflux-impaired pdr1/pdr3 knockout yeast; score 100 = 6 SD above DMSO; activity score, % at 12 µM;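 active means lowest replicate activity score at least 50, where 100 means six control SD above control mean; inconclusive means lowest score under 50 but half or more replicates reach 50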;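 further: yeast exposed to compound for 9 h at 30 °C; higher score means more reporter readthrough which indicates perturbed polyadenylation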
The depositor's hits bear a star; u = inconclusive; x = no result shown.

SMILES	DSG3 Ab inh	Arr AP2 block	ALR inh	NLRP3 yeast inh	NALP1 yeast inh	PolyA inh
N#Cc1c(-c2cccs2)nc(SCC(=O)c2cccs2)[nH]c1=O	93	-4	98*	16	-2	14
O=C(O)c1ccc(NC(C(=O)c2ccccc2)c2ccccc2)cc1 (stereo not given)	130	10	x	x	x	x
CC(=O)NCCNC(=O)c1ccc(CSc2nc3ccccc3s2)cc1	x	0	99*	5	8	-3
COC(=O)c1ccc(N2NC(=O)/C(=C/c3ccc(OC)c(OC)c3)C2=O)cc1	108	12	12	22	15	6
O=C(Cc1ccccc1)Nc1ccc(C(=O)NCC2COc3ccccc3O2)cc1 (stereo not given)	118	27	-3	4	27	-8
CCOc1cc(CNc2cccc3[nH]c(C)nc23)ccc1OC	116	-4	98*	14	-4	21
Cc1cccc(NC(=O)CSc2nc(=O)n(CCCN3CCOCC3)c3c2CCCC3)c1C	103	x	x	x	x	x
CCCCN(CCCNC(=O)C1CCN(S(=O)(=O)N2CCOCC2)CC1)c1ccccc1	102	7	99*	-1	9	-6
c1ccc2c(OCCCCN3CCOCC3)cccc2c1	100	29	-24	10	25	-12
COc1cc(/C=N/Nc2nc3c(c(=O)n(C)c(=O)n3C)n2Cc2ccccc2)ccc1OC(=O)c1ccco1	115	14	-8	-3	15	u
COCCN(C(=O)C1CC(=O)N(Cc2ccccc2)C1)c1nc(-c2ccc([N+](=O)[O-])cc2)cs1 (stereo not given)	96	45	-5	3	x	x
Clc1ccc(CN=C2Nc3ccccc3CS2)cc1	104	10	-7	22	11	-2
Cc1c(NC(=O)CN2CCN(c3ccc(O)cc3)CC2)c(=O)n(-c2ccccc2)n1C	98	4	99*	7	11	14
O=C(NCc1ccon1)C1CCC(=O)N(CCc2ccc(Cl)cc2)C1 (stereo not given)	x	18	0	15	15	-11
Cc1ccc(N2CCN(C(=O)N3CCCC3)CC2)cc1C	97	0	96*	16	5	-14
COC(C(=O)N/N=C(\C)c1ccc(O)cc1)c1ccccc1 (stereo not given)	103	-10	98*	10	12	-10
Cc1ccc(C)c(N2CCN(C(=O)c3ccc4nsnc4c3)CC2)c1	x	-15	1	-33	-41	13
NS(=O)(=O)c1ccc(N=Nc2c[nH]c(=O)c(O)c2)cc1	93	19	90*	27	-1	0
Cc1ccc2nc(SCC(=O)Nc3ccc(F)c([N+](=O)[O-])c3)[nH]c2c1	104	-2	x	4	14	6
Cn1c(-c2c(N)n(CCc3ccccc3)c3nc4ccccc4nc23)nc2ccccc21	105	-2	0	0	18	-21
CC1CCCN(S(=O)(=O)c2cccc(C(=O)NCCCN3CCCC3=O)c2)C1 (stereo not given)	98	x	x	x	x	x
Cc1ccc2c(c1)c1c(n2CC(O)CNC(CO)(CO)CO)CCCC1 (stereo not given)	108	14	96*	-2	1	7
O=C(COC(=O)c1ccc2ccccc2n1)NCc1ccccc1	104	33	-1	14	15	-1
Cc1cc(-c2n[nH]c(=S)n2/N=C/c2cccc([N+](=O)[O-])c2)n[nH]1	96	5	97*	21	20	2
Cc1ccc2c(c1)c1c(n2CC(O)CN2CCC(C)CC2)CCCC1 (stereo not given)	107	35	93*	15	-4	5
SMILES	DSG3 Ab inh	Arr AP2 block	ALR inh	NLRP3 yeast inh	NALP1 yeast inh	PolyA inh
CCCCOc1ccc(C(=O)NCCOc2cccc(OC)c2)cc1	102	11	-1	26	13	13
O=C(COc1ccc2ccc(=O)oc2c1)Nc1cccc(S(=O)(=O)N2CCCCC2)c1	102	5	-2	17	x	x
CN(CC(=O)Nc1ccc(F)cc1)C(=O)CN1C(=O)NC(CCc2ccccc2)C1=O (stereo not given)	109	x	x	x	x	x
Cc1noc(C)c1S(=O)(=O)N1CCC(C(=O)N2CCC(C)CC2)CC1	80	7	-2	-4	-25	12
CN(C)CCCn1c(SCC(=O)Nc2nc(-c3cccc(Br)c3)cs2)nc2ccccc2c1=O	111	-2	99*	21	x	8
Cc1ccc(C(=O)N2CCCCC2)cc1S(=O)(=O)N1CCOCC1	115	-11	-2	4	0	-5
O=c1c(C=NCc2cccnc2)c(C(F)(F)F)[nH]n1-c1nc2ccccc2s1	98	19	99*	28	-4	-21
O=C(CNCC1CCCO1)Nc1ccccc1N1CCCCCC1 (stereo not given)	101	3	99*	-17	2	2
O=c1c2cc(N3CCOCC3)ccc2[nH]c(=S)n1CCCN1CCCC1	100	5	-19	13	x	5
O=c1nc2ccc(Cl)cn2c2ccc(S(=O)(=O)N3CCOCC3)cc12	104	1	-8	18	-5	11
CC(=O)Nc1ccc(SCC(=O)N2CCN(S(=O)(=O)c3ccccc3)CC2)cc1	95	45	98*	2	13	u
Cc1ccc2c(c1)c1c(n2CC(O)CN2CCOCC2)CCCC1 (stereo not given)	x	x	9	8	9	-13
Cc1cc(C)n(C(=O)CNC(=O)c2ccc(Cl)cc2Cl)n1	x	-8	-3	30	14	-8
Cc1cccc(/C=N/n2c(-c3ccco3)n[nH]c2=S)c1	x	-8	97*	33	-12	-4
CCCC(=O)N1CCc2cc(-c3nc(N)sc3C)ccc21	100	23	98*	9	7	17
O=C(Nc1ccc2c(c1)nc1n2CCSC1)c1ccco1	x	17	99*	4	-14	13
CC(OC(=O)c1cc2sccc2n1C)C(=O)NCc1ccc2c(c1)OCO2 (stereo not given)	69*	-7	-2	16	21	-18
COc1ccc(S(=O)(=O)N(CCCN2CCOCC2)Cc2cccc3ccccc23)cc1	106	4	-19	-6	39*	4
O=C(Nc1ccc([N+](=O)[O-])cc1Cl)c1cccc([N+](=O)[O-])c1	111	x	x	x	x	x
CCN(C(=O)COC(=O)/C=C/c1ccc(O)c(OC)c1)C1CCS(=O)(=O)C1 (stereo not given)	97	3	98*	8	4	17
Cc1nc2c3ccccc3nc(NNC(=O)CCC(=O)NCCN3CCN(c4ccccc4)CC3)n2n1	u	-3	98*	43	5	-12
COc1cccc(NC(=O)CSc2ccccn2)c1	x	1	90*	12	21	1
